Assay results: ChEMBL document CHEMBL5303300, “EUbOPEN Chemogenomics Library - Multiplex” (2023)
Several values for one entry are separate records, joined by “and”; a condition that tells them apart may be missing. Identical values can stand only once.

Columns and labels:
HEK-293T = assay: Multiplex assay against HEK293T; assay type: toxicity, cell-based; details: human, number of replicates 2
Summary of the method: (§1)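 Per cents of healthy-nucleus cells form the tubulin, mitochondrial-mass and membrane-permeability phenotype values. Live cells were stained at seeding with Hoechst33342, BioTracker Green Microtubule Cytoskeleton Dye, MitoTracker Red and Annexin V Alexa Fluor 680. After compound addition they were imaged on a CQ1 microscope at 37°C and 5% CO2, and CellPathfinder machine-learning gating split them into Hoechst high-intensity objects or normal cells, normal cells into healthy, pyknosed or fragmented nuclei, and pyknosed cells into mitotic or apoptotic.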

U2OS = assay: Multiplex assay against U2OS; assay type: toxicity, cell-based; details: human, number of replicates 2; summary of the method: as §1
[1] = 24 h, 1 µM, compound concentration 1 uM
[2] = 24 h, 10 µM, compound concentration 10 uM
[3] = 48 h, 1 µM, compound concentration 1 uM
[4] = 48 h, 10 µM, compound concentration 10 uM
[5] = 12 h, 1 µM, compound concentration 1 uM
[6] = 12 h, 10 µM, compound concentration 10 uM

NC(=O)c1ccc(-c2nc(-c3ccc4c(c3)OCCO4)c(-c3ccccn3)[nH]2)cc1
Population Normal (%) (HEK-293T; [1]): 90% and 92% | Population Pyknosed Nuclei (%) (HEK-293T; [1]): 7% and 8% | Population Tubulin-Different-Phenotype (%) (HEK-293T; [1]): 23% and 29% | Total Cell Count (HEK-293T; [1]): 1205 and 941 | Population Apoptotic (%) (HEK-293T; [2]): 48% and 44% | Population Fragmented Nuclei (%) (HEK-293T; [2]): 4% and 3% | Population Healthy Nuclei (%) (HEK-293T; [2]): 89% and 90% | Population Hoechst High Intensity Objects (%) (HEK-293T; [2]): 7% and 8% | Population Membrane Permeable-Phenotype (%) (HEK-293T; [2]): 4% and 3% | Population Mitochondria Different-Phenotype (%) (HEK-293T; [2]): 9% and 5% | Population Mitotic Cells (%) (HEK-293T; [2]): 51% and 55% | Population Normal (%) (HEK-293T; [2]): 92% and 91% | Population Pyknosed Nuclei (%) (HEK-293T; [2]): 6% and 5% | Population Tubulin-Different-Phenotype (%) (HEK-293T; [2]): 39% and 37% | Total Cell Count (HEK-293T; [2]): 908 and 852 | Population Apoptotic (%) (HEK-293T; [3]): 14% and 25% | Population Fragmented Nuclei (%) (HEK-293T; [3]): 16% and 11% | Population Healthy Nuclei (%) (HEK-293T; [3]): 80% and 85% | Population Hoechst High Intensity Objects (%) (HEK-293T; [3]): 10% | Population Membrane Permeable-Phenotype (%) (HEK-293T; [3]): 5% and 1% | Population Mitochondria Different-Phenotype (%) (HEK-293T; [3]): 0% | Population Mitotic Cells (%) (HEK-293T; [3]): 85% and 74% | Population Normal (%) (HEK-293T; [3]): 89% | Population Pyknosed Nuclei (%) (HEK-293T; [3]): 2% | Population Tubulin-Different-Phenotype (%) (HEK-293T; [3]): 11% and 15% | Total Cell Count (HEK-293T; [3]): 3179 and 2277 | Population Apoptotic (%) (HEK-293T; [4]): 6% and 9% | Population Fragmented Nuclei (%) (HEK-293T; [4]): 10% and 9% | Population Healthy Nuclei (%) (HEK-293T; [4]): 86% and 87% | Population Hoechst High Intensity Objects (%) (HEK-293T; [4]): 7% and 8% | Population Membrane Permeable-Phenotype (%) (HEK-293T; [4]): 5% | Population Mitochondria Different-Phenotype (%) (HEK-293T; [4]): 1% | Population Mitotic Cells (%) (HEK-293T; [4]): 93% and 90% | Population Normal (%) (HEK-293T; [4]): 92% and 91% | Population Pyknosed Nuclei (%) (HEK-293T; [4]): 3% | Population Tubulin-Different-Phenotype (%) (HEK-293T; [4]): 21% and 23% | Total Cell Count (HEK-293T; [4]): 2159 and 1774 | Population Apoptotic (%) (U2OS; [5]): 40% and 85% | Population Fragmented Nuclei (%) (U2OS; [5]): 1% and 4% | Population Healthy Nuclei (%) (U2OS; [5]): 88% and 86% | Population Hoechst High Intensity Objects (%) (U2OS; [5]): 1% and 0% | Population Membrane Permeable-Phenotype (%) (U2OS; [5]): 4% and 1% | Population Mitochondria Different-Phenotype (%) (U2OS; [5]): 0% and 1% | Population Normal (%) (U2OS; [5]): 98% and 100% | Population Pyknosed Nuclei (%) (U2OS; [5]): 9% | Population Tubulin-Different-Phenotype (%) (U2OS; [5]): 53% and 86% | Total Cell Count (U2OS; [5]): 54 and 150 | Population Apoptotic (%) (U2OS; [6]): 46% and 33% | Population Healthy Nuclei (%) (U2OS; [6]): 78% and 63% | Population Hoechst High Intensity Objects (%) (U2OS; [6]): 0% | Population Membrane Permeable-Phenotype (%) (U2OS; [6]): 4% and 0% | Population Mitochondria Different-Phenotype (%) (U2OS; [6]): 3% and 0% | Population Mitotic Cells (%) (U2OS; [6]): 53% and 66% | Population Normal (%) (U2OS; [6]): 100% | Population Pyknosed Nuclei (%) (U2OS; [6]): 14% and 8% | Population Tubulin-Different-Phenotype (%) (U2OS; [6]): 62% and 39% | Population Apoptotic (%) (U2OS; [1]): 54% and 64% | Population Fragmented Nuclei (%) (U2OS; [1]): 2% and 1% | Population Healthy Nuclei (%) (U2OS; [1]): 84% and 92% | Population Hoechst High Intensity Objects (%) (U2OS; [1]): 0% | Population Membrane Permeable-Phenotype (%) (U2OS; [1]): 1% | Population Mitochondria Different-Phenotype (%) (U2OS; [1]): 0% | Population Mitotic Cells (%) (U2OS; [1]): 45% and 35% | Population Normal (%) (U2OS; [1]): 100% | Population Pyknosed Nuclei (%) (U2OS; [1]): 13% and 6% | Population Tubulin-Different-Phenotype (%) (U2OS; [1]): 56% and 92% | Total Cell Count (U2OS; [1]): 84 and 214 | Population Healthy Nuclei (%) (U2OS; [2]): 86% and 65% | Population Hoechst High Intensity Objects (%) (U2OS; [2]): 0% | Population Membrane Permeable-Phenotype (%) (U2OS; [2]): 3% and 0% | Population Mitochondria Different-Phenotype (%) (U2OS; [2]): 4% and 3% | Population Normal (%) (U2OS; [2]): 99% and 100% | Population Pyknosed Nuclei (%) (U2OS; [2]): 9% and 2% | Population Tubulin-Different-Phenotype (%) (U2OS; [2]): 59% and 48% | Population Apoptotic (%) (U2OS; [3]): 52% and 74% | Population Fragmented Nuclei (%) (U2OS; [3]): 6% and 3% | Population Healthy Nuclei (%) (U2OS; [3]): 82% and 90% | Population Hoechst High Intensity Objects (%) (U2OS; [3]): 0% | Population Membrane Permeable-Phenotype (%) (U2OS; [3]): 0% and 1% | Population Mitochondria Different-Phenotype (%) (U2OS; [3]): 0% | Population Mitotic Cells (%) (U2OS; [3]): 47% and 25% | Population Normal (%) (U2OS; [3]): 100% | Population Pyknosed Nuclei (%) (U2OS; [3]): 10% and 6% | Population Tubulin-Different-Phenotype (%) (U2OS; [3]): 62% and 95% | Population Apoptotic (%) (U2OS; [4]): 77% and 78% | Population Fragmented Nuclei (%) (U2OS; [4]): 21% and 7% | Population Healthy Nuclei (%) (U2OS; [4]): 66% and 78% | Population Hoechst High Intensity Objects (%) (U2OS; [4]): 0% | Population Membrane Permeable-Phenotype (%) (U2OS; [4]): 8% and 3% | Population Mitochondria Different-Phenotype (%) (U2OS; [4]): 4% and 2% | Population Mitotic Cells (%) (U2OS; [4]): 22% and 21% | Population Normal (%) (U2OS; [4]): 100% | Population Pyknosed Nuclei (%) (U2OS; [4]): 12% and 14% | Population Tubulin-Different-Phenotype (%) (U2OS; [4]): 61% and 67%
